Test results reported in ChEMBL document CHEMBL3286129, “Optimization of peptidomimetic boronates bearing a P3 bicyclic scaffold as proteasome inhibitors” (Eur J Med Chem, 2014).

Assays:
[1] = Cytotoxicity against human leukemia cells assessed as cell growth at 10 uM relative to control; assay type: functional; conditions: read-out: Activity
Procedure, shortened: (§1)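 Single-concentration screen against a panel of human cancer cell lines. Each value is the mean percent growth across the cell lines of that tumour subpanel.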

SK-MEL-5 = assay: Growth inhibition of human SK-MEL-5 cells; assay type: functional
COLO 205 = assay: Growth inhibition of human COLO205 cells; assay type: functional
[2] = Cytotoxicity against human prostate cancer cells assessed as cell growth at 10 uM relative to control; assay type: functional; conditions: Cancer cell lines, read-out: Activity; procedure, shortened: as §1
SNB-19 = assay: Growth inhibition of human SNB19 cells; assay type: functional
RPMI-8226 = assay: Growth inhibition of human RPMI8226 cells; assay type: functional
SN12C = assay: Growth inhibition of human SN12C cells; assay type: functional
[3] = Growth inhibition of human LOXIMVI cells; assay type: functional; conditions: LOX IMVI
[4] = Growth inhibition of human HOP92 cells; assay type: functional
[5] = Growth inhibition of human UO31 cells; assay type: functional; conditions: UO-31
CAKI-1 = assay: Growth inhibition of human CAKI-1 cells; assay type: functional
HT-29 = assay: Growth inhibition of human HT-29 cells; assay type: functional
T47D = assay: Growth inhibition of human T47D cells; assay type: functional
[6] = Growth inhibition of human MOLT4 cells; assay type: functional
A549 = assay: Growth inhibition of human A549/ATCC cells; assay type: functional
NCI-H23 = assay: Growth inhibition of human NCI-H23 cells; assay type: functional
[7] = Growth inhibition of human SF295 cells; assay type: functional; conditions: SF-295
[8] = Growth inhibition of human OVCAR8 cells; assay type: functional
Malme-3M = assay: Growth inhibition of human MALME-3M cells; assay type: functional
[9] = Growth inhibition of human OVCAR4 cells; assay type: functional
[10] = Cytotoxicity against human renal cancer cells assessed as cell growth at 10 uM relative to control; assay type: functional; conditions: Cancer cell lines, read-out: Activity; procedure, shortened: as §1
SK-OV-3 = assay: Growth inhibition of human SKOV3 cells; assay type: functional
SNB-75 = assay: Growth inhibition of human SNB75 cells; assay type: functional
SF-268 = assay: Growth inhibition of human SF268 cells; assay type: functional
HL-60(TB) = assay: Growth inhibition of human HL-60(TB) cells; assay type: functional
MDA-MB-468 = assay: Growth inhibition of human MDA-MB-468 cells; assay type: functional
U-251 = assay: Growth inhibition of human U251 cells; assay type: functional
[11] = target: T1, Proteasome Macropain subunit MB1 (Homo sapiens, UniProt P28074); assay: Inhibition of chymotrypsin-like activity of 20S proteasome in human erythrocytes using Suc-Leu-Leu-Val-Tyr-AMC as substrate by fluorescence assay; conditions: read-out: Ki
T1 sequence (P28074 whole entry): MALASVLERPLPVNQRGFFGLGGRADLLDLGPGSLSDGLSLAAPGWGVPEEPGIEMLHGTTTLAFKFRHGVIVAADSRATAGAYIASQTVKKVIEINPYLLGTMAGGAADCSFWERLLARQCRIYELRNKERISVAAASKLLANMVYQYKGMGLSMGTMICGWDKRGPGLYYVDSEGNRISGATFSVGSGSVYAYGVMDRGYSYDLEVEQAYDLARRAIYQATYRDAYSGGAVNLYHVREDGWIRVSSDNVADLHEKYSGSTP

NCI-H522 = assay: Growth inhibition of human NCI-H522 cells; assay type: functional
KM12 = assay: Growth inhibition of human KM12 cells; assay type: functional
MDA-MB-435 = assay: Growth inhibition of human MDA-MB-435 cells; assay type: functional
A498 = assay: Growth inhibition of human A498 cells; assay type: functional
CCRF-CEM = assay: Growth inhibition of human CCRF-CEM cells; assay type: functional
[12] = Cytotoxicity against human breast cancer cells assessed as cell growth at 10 uM relative to control; assay type: functional; conditions: Cancer cell lines, read-out: Activity; procedure, shortened: as §1
MCF7 = assay: Growth inhibition of human MCF7 cells; assay type: functional
[13] = read-out: LC50 (the source's name)

CC(C)C[C@H](NC(=O)Cn1ccc2ccc(Br)cc2c1=O)B(O)O
growth at 10 µM [1]: 0.57% | GI50 (SK-MEL-5): 0.8 µM | LC50 (concentration killing 50% of cells) (SK-MEL-5): 7.88 µM | TGI (SK-MEL-5): 2.65 µM | GI50 (COLO 205): 2.83 µM | TGI (COLO 205): > 100 µM | CC50 (COLO 205; [13]): > 100 µM | growth at 10 µM [2]: 42.9% | GI50 (SNB-19): 3.86 µM | TGI (SNB-19): > 100 µM | CC50 (SNB-19; [13]): > 100 µM | GI50 (RPMI-8226): 0.32 µM | TGI (RPMI-8226): > 100 µM | CC50 (RPMI-8226; [13]): > 100 µM | GI50 (SN12C): 3.52 µM | TGI (SN12C): 55.2 µM | CC50 (SN12C; [13]): > 100 µM | GI50 [3]: 0.43 µM | TGI [3]: 1.85 µM | CC50 [3, 13]: 7.21 µM | GI50 ([4]; HOP-92): 2.56 µM | TGI ([4]; HOP-92): 8.7 µM | CC50 ([4]; HOP-92, read-out: LC50 (the source's name)): > 100 µM | GI50 [5]: 1.61 µM | LC50 [5]: 61.6 µM | TGI [5]: 11.1 µM | GI50 (CAKI-1): 0.41 µM | TGI (CAKI-1): 10.5 µM | CC50 (CAKI-1; [13]): > 100 µM | GI50 (HT-29): 0.73 µM | LC50 (HT-29): > 100 µM | TGI (HT-29): 5.52 µM | GI50 (T47D): 0.78 µM | TGI (T47D): 12.4 µM | CC50 (T47D; [13]): > 100 µM | GI50 ([6]; MOLT-4): 0.3 µM | TGI ([6]; MOLT-4): 1.57 µM | CC50 ([6]; MOLT-4, read-out: LC50 (the source's name)): > 100 µM | GI50 (A549): 4.58 µM | TGI (A549): > 100 µM | CC50 (A549; [13]): > 100 µM | GI50 (NCI-H23): 5.05 µM | TGI (NCI-H23): > 100 µM | CC50 (NCI-H23; [13]): > 100 µM | GI50 [7]: 2.03 µM | LC50 [7]: 86.4 µM | TGI [7]: 15.9 µM | GI50 ([8]; OVCAR-8): 3.53 µM | TGI ([8]; OVCAR-8): > 100 µM | CC50 ([8]; OVCAR-8, read-out: LC50 (the source's name)): > 100 µM | GI50 (Malme-3M): 4.31 µM | TGI (Malme-3M): > 100 µM | CC50 (Malme-3M; [13]): > 100 µM | GI50 ([9]; OVCAR-4): 4.94 µM | TGI ([9]; OVCAR-4): > 100 µM | CC50 ([9]; OVCAR-4, read-out: LC50 (the source's name)): > 100 µM | growth at 10 µM [10]: -8.89% | GI50 (SK-OV-3): 8.73 µM | LC50 (SK-OV-3): > 100 µM | TGI (SK-OV-3): > 100 µM | GI50 (SNB-75): 2.13 µM | LC50 (SNB-75): 63.3 µM | TGI (SNB-75): 9.09 µM | GI50 (SF-268): 3.76 µM | LC50 (SF-268): > 100 µM | TGI (SF-268): 31.9 µM | GI50 (HL-60(TB)): 0.38 µM | TGI (HL-60(TB)): 5.34 µM | CC50 (HL-60(TB); [13]): > 100 µM | GI50 (MDA-MB-468): 0.3 µM | TGI (MDA-MB-468): 1.1 µM | CC50 (MDA-MB-468; [13]): > 100 µM | GI50 (U-251): 5.56 µM | TGI (U-251): > 100 µM | CC50 (U-251; [13]): > 100 µM | Ki [11]: 0.053 µM | GI50 (NCI-H522): 0.59 µM | LC50 (NCI-H522): 9.06 µM | TGI (NCI-H522): 2.54 µM | GI50 (KM12): 3.55 µM | LC50 (KM12): > 100 µM | TGI (KM12): 17.3 µM | GI50 (MDA-MB-435): 0.33 µM | TGI (MDA-MB-435): 1.29 µM | CC50 (MDA-MB-435; [13]): 5.88 µM | GI50 (A498): 0.1 µM | LC50 (A498): 28.6 µM | TGI (A498): 0.58 µM | GI50 (CCRF-CEM): 0.44 µM | TGI (CCRF-CEM): > 100 µM | CC50 (CCRF-CEM; [13]): > 100 µM | growth at 10 µM [12]: 2.23% | GI50 (MCF7): 0.42 µM | TGI (MCF7): > 100 µM | CC50 (MCF7; [13]): > 100 µM
